The test system of data set [1] is ASPC1. The data set can be described thus: Antiproliferative activity against human AsPC1 cells assessed as reduction in cell growth incubated for 72 hrs by MTT assay. The note with it: ASPC1, 72 h.
Another data set relates to PANC-1. Nature of the data set: Antiproliferative activity against human PANC1 cells assessed as reduction in cell growth incubated for 72 hrs by MTT assay. The note with it: PANC-1, 72 h. (In general: Tetrazolium assays rely on reduction of a dye to a coloured formazan, in cell work by metabolically active cells.)
A further data set concerns NCI/ADR-RES. Nature of the data set: Antiproliferative activity against human MCF7/ADR cells assessed as reduction in cell growth incubated for 72 hrs by MTT assay.
A further data set concerns BXPC-3. Nature of the data set: Antiproliferative activity against human BxPC3 cells assessed as reduction in cell growth incubated for 72 hrs by MTT assay. The note with it: BXPC-3, 72 h.
Data set [2] can be described thus: Cytotoxicity against human HPDEC cells assessed as reduction in cell growth incubated for 72 hrs by MTT assay.
Another data set deals with NCI-H1975. The data set can be described thus: Antiproliferative activity against human NCI-H1975 cells assessed as reduction in cell growth incubated for 72 hrs by MTT assay. The note with it: NCI-H1975, 72 h.
A further data set relates to L02. The data set can be described thus: Cytotoxicity against human L02 cells assessed as reduction in cell growth incubated for 72 hrs by MTT assay. The note with it: L02, 72 h.
The test system of data set [3] is ASPC1. The data set can be described thus: Effect on total ERK protein level in human AsPC1 cells at 10 to 100 nM incubated for 72 hrs by immunoblotting analysis. The class given is cell-based. The note with it: aspc1, 72 h, 0.1 µM. Put shortly:
(§1)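 AsPC-1 cells were treated at 10–100 nM for 72 h and lysed. Lysates were cleared at 14,000 g for 15 min at 4 °C, and 50 µg protein was run on 8–12% SDS-PAGE and transferred to PVDF. Membranes were blocked 2 h in 5% skim milk, probed overnight at 4 °C with primary antibodies (FAK, p-FAK, MEK1, p-MEK1, ERK1/2, p-ERK1/2, β-actin) and detected by ECL.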
In general terms: A western blot detects proteins with antibodies after separation by electrophoresis.

Data set [4] has as its system ASPC1. Nature of the data set: Induction of apoptosis in human AsPC1 cells assessed as nuclear fragmentation incubated for 72 hrs by acridine orange/ethidium bromide dye based fluorescent inverted microscopy. Type of data set: functional, cell-based. Put shortly: (§2)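 AsPC-1 cells (about 2×10⁵ per well) were incubated 12 h, then treated with inhibitor at 150–600 nM for 72 h. Cells were washed twice with PBS and stained with AO/EB (1.0 µg/mL each in PBS). Apoptotic, necrotic and live cells were scored and counted under a fluorescent inverted microscope at 100×.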

Data set [5] relates to ASPC1. The data set can be described thus: Antitumor activity against human AsPC1 cells xenografted in BALB/cJNju-Foxn1nu/Nju mouse assessed as inhibition of tumor growth at 60 mg/kg, po for 7 days. Type of data set: functional. The note with it: 168 h, read-out: TGI. Summed up: (§3)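 Nude mice were injected subcutaneously in the right axilla with 3×10⁶ AsPC-1 cells in 0.1 mL PBS. Three days later they were randomized into three groups and given compound orally once daily for 7 days, with controls receiving oral 25% PEG-400. Tumor volume was calculated as A×B²/2, and tumor weight was recorded; n = 3.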
For orientation: A xenograft is tissue or cells of one species grown in another, often human tumour cells in immunodeficient mice.

The test system of data set [6] is ASPC1. Nature of the data set: Effect on total MEK protein level in human AsPC1 cells at 10 to 100 nM incubated for 72 hrs by immunoblotting analysis. The class given is cell-based. The note with it: aspc1, 72 h, 0.1 µM. Put shortly: as §1
Data set [7] deals with ASPC1. The note with it: Homo sapiens, 125 to 1000 nM.
For data set [8], the system named is ASPC1. The data set can be described thus: Induction of apoptosis in human AsPC1 cells assessed as nuclear condensation incubated for 72 hrs by acridine orange/ethidium bromide dye based fluorescent inverted microscopy. The class given is functional, cell-based. Summed up:
as §2

For data set [9], the system named is ASPC1. Nature of the data set: Antitumor activity against human AsPC1 cells xenografted in BALB/cJNju-Foxn1nu/Nju mouse assessed as inhibition of tumor growth at 30 mg/kg, po for 7 days. The class given is functional. The note with it: 168 h, read-out: TGI. Put shortly:
as §3

In data set [10] the test system is ASPC1. Nature of the data set: Induction of apoptosis in human AsPC1 cells assessed as membrane blebbing incubated for 72 hrs by acridine orange/ethidium bromide dye based fluorescent inverted microscopy. Type of data set: functional, cell-based. Summed up:
as §2

In data set [11] the test system is ASPC1. Nature of the data set: Induction of apoptosis in human AsPC1 cells assessed as apoptotic bodies incubated for 72 hrs by acridine orange/ethidium bromide dye based fluorescent inverted microscopy. Type of data set: functional, cell-based. Summed up:
as §2

The target of data set [12] is Focal adhesion kinase 1 (Homo sapiens) (UniProt Q05397). The data set can be described thus: Inhibition of FAK in human AsPC1 cells assessed as reduction in autophosphorylation at 100 nM incubated for 72 hrs by immunoblotting analysis. The class given is cell-based. Put shortly: as §1

The record followed here is ChEMBL document CHEMBL4346700, “Structure-based modification of carbonyl-diphenylpyrimidines (Car-DPPYs) as a novel focal adhesion kinase (FAK) inhibitor against various stubborn cancer cells” (Eur J Med Chem, 2019).

Molecules are shown by their SMILES. Activity calls are given as the source filed them. The rule behind the calls is not given here.

By IC50 is commonly meant the concentration at which inhibition is half-maximal. Broadly, the inhibition is the relative decrease from the control value, in per cent.

Focal adhesion kinase 1 (Homo sapiens), sequence (Q05397 2-1052 limits assumed): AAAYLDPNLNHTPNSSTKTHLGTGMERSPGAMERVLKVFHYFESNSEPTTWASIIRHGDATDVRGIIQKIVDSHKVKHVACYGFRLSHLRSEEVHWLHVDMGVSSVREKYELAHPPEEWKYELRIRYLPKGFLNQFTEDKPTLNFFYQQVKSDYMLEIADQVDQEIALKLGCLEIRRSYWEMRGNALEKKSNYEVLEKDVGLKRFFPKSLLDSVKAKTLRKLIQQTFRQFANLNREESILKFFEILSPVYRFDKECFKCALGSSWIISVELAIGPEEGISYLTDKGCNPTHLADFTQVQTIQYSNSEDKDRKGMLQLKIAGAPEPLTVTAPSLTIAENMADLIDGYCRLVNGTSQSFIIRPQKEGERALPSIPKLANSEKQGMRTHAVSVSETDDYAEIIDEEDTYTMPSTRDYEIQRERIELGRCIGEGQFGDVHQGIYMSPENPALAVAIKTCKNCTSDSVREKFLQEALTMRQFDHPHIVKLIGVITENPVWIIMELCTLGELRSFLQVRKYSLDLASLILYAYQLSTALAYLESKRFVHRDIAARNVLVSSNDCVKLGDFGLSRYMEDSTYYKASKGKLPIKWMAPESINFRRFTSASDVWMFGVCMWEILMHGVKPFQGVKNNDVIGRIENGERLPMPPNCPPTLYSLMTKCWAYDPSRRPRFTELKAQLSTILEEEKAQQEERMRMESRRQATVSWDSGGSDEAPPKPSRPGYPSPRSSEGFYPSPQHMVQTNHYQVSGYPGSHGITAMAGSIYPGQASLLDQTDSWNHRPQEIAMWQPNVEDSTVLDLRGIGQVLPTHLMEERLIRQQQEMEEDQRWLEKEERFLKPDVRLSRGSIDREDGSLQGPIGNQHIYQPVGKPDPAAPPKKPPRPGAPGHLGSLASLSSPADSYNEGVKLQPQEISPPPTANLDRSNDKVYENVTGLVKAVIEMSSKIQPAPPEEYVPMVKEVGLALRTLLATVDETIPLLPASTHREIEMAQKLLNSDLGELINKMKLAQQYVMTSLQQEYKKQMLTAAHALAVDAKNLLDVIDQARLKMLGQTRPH

Turning to `CNC(=O)c1ccccc1Nc1nc(Nc2ccc(OC(C)C(=O)N3CCOCC3)cc2)ncc1Cl` (configuration not stated), the IC50 in the data set on ASPC1 [1] stood at 2870 nM; in the data set with PANC-1, 1540 nM; in the data set on NCI/ADR-RES, 1440 nM; in the data set with BXPC-3 it was 5340 nM; in data set [2] it was 1040 nM; with NCI-H1975, 495 nM. Besides, the IC50 with L02 came to 821 nM.

With `CNC(=O)c1ccccc1Nc1nc(Nc2ccc(SCC(=O)N3CCOCC3)cc2)ncc1Cl`, the IC50 with ASPC1 [1] is 1220 nM; with PANC-1 it was 5510 nM; with NCI/ADR-RES it was 1820 nM; in the data set with BXPC-3, 2890 nM; in data set [2] it was 1990 nM; in the data set with NCI-H1975 it was 413 nM. The IC50 with L02 worked out at 4330 nM.

For the compound `CNC(=O)c1ccccc1Nc1nc(Nc2ccc(OCC(=O)N3CCOCC3)cc2)ncc1Cl`, the IC50 in the data set with ASPC1 [1] was 1750 nM; in the data set on PANC-1, more than 10000 nM; with NCI/ADR-RES, 2930 nM; in the data set on BXPC-3 it was 5990 nM; in data set [2], 4790 nM; in the data set with NCI-H1975, 160 nM. The IC50 in the data set on L02 is 594 nM.

In the case of `O=C(NC1CC1)c1ccccc1Nc1nc(Nc2ccc(OCC(=O)N3CCOCC3)cc2)ncc1Cl`, the IC50 in the data set on ASPC1 [1] is more than 10000 nM; in the data set with PANC-1, more than 10000 nM; with NCI/ADR-RES it was more than 5000 nM; in the data set on BXPC-3, more than 10000 nM; in [2], 16700 nM; in the data set with NCI-H1975 it was 514 nM. For the same compound, the IC50 with L02 was 910 nM.

Take `CNC(=O)c1ccccc1Nc1nc(Nc2ccc(CC(=O)N3CCOCC3)cc2)ncc1Cl`: the IC50 worked out at 105 nM in the data set on ASPC1 [1]; 4120 nM in the data set with PANC-1; 590 nM with NCI/ADR-RES; 90 nM in the data set on BXPC-3; 6620 nM in data set [2]; 1170 nM in the data set with NCI-H1975. In addition, the IC50 in the data set on L02 was found to be 3700 nM. In addition, the Activity result in the data set on ASPC1 [3] and in the data set with ASPC1 [6] was “Non-Toxic” throughout. Further, the outcome in the data set on ASPC1 [4], in the data set on ASPC1 [8], in the data set with ASPC1 [10] and in the data set on ASPC1 [11] was Active. Also, the inhibition in vivo at 60 mg/kg with ASPC1 [5] came out at 67%. In the data set with ASPC1 [7], the inhibition result was “Active”. The inhibition in vivo at 30 mg/kg in the data set with ASPC1 [9] turned out to be 87%.

`CCC(Oc1ccc(Nc2ncc(Cl)c(Nc3ccccc3C(=O)NC)n2)cc1)C(=O)N1CCOCC1` (configuration not stated): the IC50 in the data set with ASPC1 [1] was 2600 nM; in the data set on PANC-1, 750 nM; in the data set on NCI/ADR-RES, 2100 nM; with BXPC-3, 8730 nM; in data set [2] it was 2170 nM; in the data set with NCI-H1975 it was 444 nM. Besides, the IC50 in the data set on L02 is 674 nM.

As to `CNC(=O)c1ccccc1Nc1nc(Nc2ccc(N3CCOCC3)cc2OC)ncc1Cl`, the IC50 is more than 10000 nM with PANC-1; more than 5000 nM in the data set on NCI/ADR-RES; more than 10000 nM with BXPC-3; 11400 nM in [2]; more than 2000 nM with NCI-H1975. Besides, the inhibition in data set [12] was determined as 100%.
